In data set [1] the test system is NCI-H2286. In words: Antiproliferative activity against human NCI-H2286 cells after 72 hrs by CCK8 assay. The following applies: NCI-H2286, 72 h.
The target in data set [2] is Fibroblast growth factor receptor 1 (Homo sapiens, UniProt P11362). As to the kind of experiment: Inhibition of FGFR1 (unknown origin) after 60 mins by ELISA. Background: An ELISA detects its analyte on a solid surface through an enzyme-linked reagent.
In data set [3] the target is T1, Discoidin domain-containing receptor 2 (Homo sapiens, UniProt Q16832).
T1 sequence (Q16832 whole entry): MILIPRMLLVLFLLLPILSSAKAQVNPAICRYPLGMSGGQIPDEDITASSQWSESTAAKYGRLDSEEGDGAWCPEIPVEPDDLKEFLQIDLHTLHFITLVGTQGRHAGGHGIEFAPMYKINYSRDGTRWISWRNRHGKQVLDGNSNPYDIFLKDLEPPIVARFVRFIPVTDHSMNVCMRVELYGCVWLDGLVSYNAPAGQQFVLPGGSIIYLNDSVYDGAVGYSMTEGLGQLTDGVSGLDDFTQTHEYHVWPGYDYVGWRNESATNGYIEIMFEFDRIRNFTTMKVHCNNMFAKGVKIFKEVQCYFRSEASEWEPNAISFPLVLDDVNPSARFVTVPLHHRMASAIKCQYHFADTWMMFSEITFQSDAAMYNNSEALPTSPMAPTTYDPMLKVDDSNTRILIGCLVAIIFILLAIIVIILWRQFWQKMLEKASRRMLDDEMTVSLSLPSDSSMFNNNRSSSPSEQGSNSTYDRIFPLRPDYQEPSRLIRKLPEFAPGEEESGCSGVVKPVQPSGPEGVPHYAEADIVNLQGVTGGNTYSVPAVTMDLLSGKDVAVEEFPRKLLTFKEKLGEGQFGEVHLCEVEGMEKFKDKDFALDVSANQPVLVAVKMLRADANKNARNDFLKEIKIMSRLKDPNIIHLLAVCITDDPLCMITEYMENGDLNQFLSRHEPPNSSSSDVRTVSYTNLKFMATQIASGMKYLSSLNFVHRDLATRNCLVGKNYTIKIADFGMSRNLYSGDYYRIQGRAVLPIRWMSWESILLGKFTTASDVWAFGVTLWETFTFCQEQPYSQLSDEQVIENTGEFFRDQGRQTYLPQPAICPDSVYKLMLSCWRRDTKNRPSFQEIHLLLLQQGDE
In words: Inhibition of DDR2 (unknown origin) using poly (Glu, Tyr) 4:1 substrate after 60 mins by ELISA.

Data set [4] deals with KG-1. As to the kind of experiment: Antiproliferative activity against human KG1 cells after 72 hrs by CCK8 assay. Particulars: KG-1, 72 h. (Tetrazolium assays rely on reduction of a dye to a coloured formazan, in cell work by metabolically active cells.)
For another data set, the system named is NCI-H716. In words: Antiproliferative activity against FGFR2 amplified human NCI-H716 cells after 72 hrs by CCK8 assay. The following applies: NCI-H716, 72 h. Type of data set: functional, cell-based. The method in brief: (§1)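 Cells seeded at low density in growth medium and compounds added the next day. Incubated 72 h, then proliferation read by sulforhodamine B, MTT or CCK-8. IC50 obtained by four-parameter concentration-response curve fitting.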

Data set [5] relates to KG-1. As to the kind of experiment: Antiproliferative activity against FGFR1 fused human KG1 cells after 72 hrs by CCK8 assay. In kind it is functional, cell-based. The following applies: KG-1, 72 h. The method in brief:
as §1

A further data set deals with SNU-16. In words: Antiproliferative activity against FGFR2 amplified human SNU16 cells after 72 hrs by CCK8 assay. Type of data set: functional, cell-based. Particulars: SNU-16, 72 h. In a few lines:
as §1

Data set [6] is described as follows: Antiproliferative activity against human UM-UC-14 cells harboring FGFR3 mutation after 72 hrs by CCK8 assay. Particulars: UMUC14, 72 h. Type of data set: functional, cell-based. In a few lines: as §1
Data set [7] concerns NCI-H2286. In words: Antiproliferative activity against human NCI-H2286 cells harboring DDR2 mutation after 72 hrs by CCK8 assay. The following applies: NCI-H2286, 72 h. In kind it is functional, cell-based. The method in brief: as §1
Data set [8] deals with NCI-H2286. In words: Antitumor activity against human NCI-H2286 cells xenografted in SCID mouse assessed as tumor growth inhibition at 50 mg/kg, po qd for 10 consecutive days relative to control. Type of data set: functional. Particulars: read-out: TGI. In a few lines:
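NCI-H2286 xenograft established by s.c. fragment implantation. At 100-150 mm³ mice were randomized (vehicle n=10, treated n=5) and given compound orally once daily for 10 days. Tumour volume = length×width²/2, measured twice weekly. TGI taken on the final day from change in volume relative to vehicle, with Student's t-test.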
Background: A xenograft is tissue or cells of one species grown in another, often human tumour cells in immunodeficient mice.

For data set [9], the system named is T2, Discoidin domain-containing receptor 2 (Homo sapiens), Q16832 [I638F].
T2 sequence (whole entry): T1 sequence (Q16832 whole entry) with I638F
Particulars: NCI-H2286, 100 nM.

In data set [10] the target is T3, Discoidin domain-containing receptor 2 (Homo sapiens) (UniProt Q16832).
T3 sequence (whole entry): T1 sequence (Q16832 whole entry)
As to the kind of experiment: Inhibition of DDR2 (unknown origin) at 20 uM using poly (Glu, Tyr) 4:1 substrate after 60 mins by ELISA relative to control. The method in brief: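 ELISA with purified recombinant DDR2 on poly(Glu,Tyr) 4:1 precoated at 20 µg/mL. 10 µM ATP in HEPES pH 7.4 buffer with MgCl2, MnCl2, Na3VO4 and DTT, 1% DMSO; 60 min at 37 °C. Phosphotyrosine detected by PY99 and HRP anti-mouse IgG with o-phenylenediamine at A490. Inhibition = 1−A490/A490control; two separate experiments.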

The nature of data set [11]: Solubility of compound. Type of data set: physicochemical.
Data set [12] is described as follows: AUC (0 to t) in ICR(CD-1) mouse at 10 mg/kg, po administered via gavage by triple quadrupole mass spectrometric analysis. In kind it is ADME, organism-based. The following applies: in vivo. The method in brief:
(§2)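 Oral gavage at 1 mg/mL in 1% Tween80/water to male ICR mice (18-22 g, n=3). Plasma sampled at 0.25, 0.5, 1, 2, 4, 8 and 24 h, protein precipitated with methanol:acetonitrile (1:1) containing internal standard, and quantified by UPLC-triple quadrupole MS. AUC and MRT were taken from per-animal time-concentration curves. Cmax is the maximum plasma level and Tmax the time to reach it.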

A short description of data set [13]: Permeability in human Caco2 cells at 5 uM after 120 mins by LC-MS/MS analysis relative to control. Particulars: Caco-2, read-out: Fabs. In kind it is ADME, cell-based. The method in brief: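 Caco-2 (C2BBe1) monolayers grown confluent on collagen-coated transwell membranes. Buffer is HBSS with 10 mM HEPES at pH 7.4 and pH 6.8. Compound 5 µM added to the apical or basolateral side; duplicate samples taken at 120 min and analysed by LC-MS/MS. Results given as Papp A→B and B→A and efflux ratio B→A/A→B.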

Data set [14] can be described thus: Tmax in ICR(CD-1) mouse at 10 mg/kg, po administered via gavage by triple quadrupole mass spectrometric analysis. In kind it is ADME, organism-based. Particulars: in vivo. In a few lines:
(§3)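 Dosed by gavage at 1 mg/mL in 1% Tween80/water to male ICR mice, 18-22 g, n=3. Blood taken at 0.25, 0.5, 1, 2, 4, 8 and 24 h. Plasma precipitated with methanol:acetonitrile (1:1) containing internal standard, then UPLC-MS/MS on a C18 column with an ammonium acetate/formic acid–acetonitrile gradient. Tmax read directly from the data; MRT calculated per animal from concentration–time curves.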

The nature of data set [15]: MRT in ICR(CD-1) mouse at 10 mg/kg, po administered via gavage by triple quadrupole mass spectrometric analysis. Type of data set: ADME, organism-based. The following applies: in vivo. The method in brief:
as §3

A short description of data set [16]: Efflux ratio of permeability in human Caco2 cells at 5 uM after 120 mins by LC-MS/MS analysis. The following applies: Caco-2. In kind it is ADME, cell-based. The method in brief: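 Caco-2 (C2BBe1) monolayers grown to confluence on collagen-coated transwell polycarbonate membranes. Compound at 5 μM added apically or basolaterally in HBSS with 10 mM HEPES at pH 7.4 and 6.8. Duplicate samples taken at 120 min and analysed by LC-MS/MS. Efflux ratio = Papp(B→A)/Papp(A→B).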

Data set [17] in a line: Cmax in ICR(CD-1) mouse at 10 mg/kg, po administered via gavage by triple quadrupole mass spectrometric analysis. Further details: dose 10 mg/kg, route oral. The following applies: in vivo. Type of data set: ADME, organism-based. In a few lines:
as §2

The nature of data set [18]: Half life in ICR(CD-1) mouse at 10 mg/kg, po administered via gavage by triple quadrupole mass spectrometric analysis. In kind it is ADME, organism-based. Particulars: in vivo. The method in brief:
as §2

Data set [19] is described as follows: AUC (0 to infinity) in ICR(CD-1) mouse at 10 mg/kg, po administered via gavage by triple quadrupole mass spectrometric analysis. In kind it is ADME, organism-based. Further details: dose 10 mg/kg, route oral, time infinity. The following applies: in vivo. The method in brief:
as §2

Substitutions are numbered along the chain they refer to. Converted amounts (≈) assume the structure as drawn. The source made the active and inactive calls. The calls are words filed in the database; no cut-off is given here. A value given as a limit tells only on which side of the number the result lay.

Fibroblast growth factor receptor 1, sequence (P11362 whole entry, the tested form may be a part): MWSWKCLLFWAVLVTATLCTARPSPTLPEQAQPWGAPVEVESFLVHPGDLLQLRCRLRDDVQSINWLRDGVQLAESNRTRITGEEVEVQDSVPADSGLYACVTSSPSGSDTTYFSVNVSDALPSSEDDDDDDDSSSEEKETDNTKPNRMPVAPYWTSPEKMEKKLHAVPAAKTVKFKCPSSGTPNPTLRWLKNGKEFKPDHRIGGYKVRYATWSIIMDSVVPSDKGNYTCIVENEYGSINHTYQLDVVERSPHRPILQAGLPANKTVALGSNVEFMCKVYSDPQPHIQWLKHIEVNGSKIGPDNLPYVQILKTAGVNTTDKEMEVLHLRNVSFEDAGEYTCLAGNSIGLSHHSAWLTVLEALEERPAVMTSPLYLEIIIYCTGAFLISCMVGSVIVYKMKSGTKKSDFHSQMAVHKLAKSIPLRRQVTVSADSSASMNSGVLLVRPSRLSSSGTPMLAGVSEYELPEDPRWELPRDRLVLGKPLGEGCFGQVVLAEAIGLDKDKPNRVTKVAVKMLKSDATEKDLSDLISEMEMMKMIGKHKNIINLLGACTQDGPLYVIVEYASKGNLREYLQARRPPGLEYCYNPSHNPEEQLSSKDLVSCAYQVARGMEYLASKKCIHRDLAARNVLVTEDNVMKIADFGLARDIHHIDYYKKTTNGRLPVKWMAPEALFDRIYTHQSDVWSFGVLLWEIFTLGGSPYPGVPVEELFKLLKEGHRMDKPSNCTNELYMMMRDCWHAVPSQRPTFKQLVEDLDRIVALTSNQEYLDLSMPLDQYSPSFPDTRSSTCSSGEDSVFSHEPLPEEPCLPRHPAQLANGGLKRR

By IC50 is commonly meant the concentration that gives 50% inhibition. A higher IC50 goes with a need for much substance. In the case of `Cc1ccc(C(=O)Nc2cccc(C(F)(F)F)c2)cc1-c1ccc2c(-c3cn[nH]c3)n[nH]c2c1`, the IC50 was above 1 µM in the data set on NCI-H2286 [1], above 0.1 µM in data set [2], 0.0556 µM in data set [3] and above 1 µM with KG-1 [4].

Regarding `COc1cc(CCc2cc(NC(=O)c3ccc(N4C[C@@H](C)N[C@@H](C)C4)cc3)n[nH]2)cc(OC)c1` [FEXAGRATINIB], the IC50 in the data set with NCI-H716 was determined as 0.0059 µM; in the data set with KG-1 [5] it was 0.0058 µM; in the data set with SNU-16, 0.0196 µM; in data set [6], 0.0045 µM.

What is called inhibition is the change of the read-out against control, counted positive when it falls. The molecule `Cc1nc(Nc2ncc(C(=O)Nc3c(C)cccc3Cl)s2)cc(N2CCN(CCO)CC2)n1` [DASATINIB] registered an IC50 in the data set with NCI-H2286 [7] of 0.0333 µM. Further, the inhibition in vivo at 50 mg/kg with NCI-H2286 [8] was found to be 50.9%. Also, the inhibition entry in [9] is “Active”.

Molecule `Cn1cccc(C(=O)Nc2cccc(-c3ccc4[nH]ncc4c3)c2)c1=O` yielded an inhibition in [10] of 76%.

Usually solubility stands for the dissolved amount per volume that the medium holds. Read a high solubility as much dissolved substance. Usually AUC(0-t) stands for exposure summed from dosing to a finite time, without extrapolation to infinity. One may read the Tmax as the time from dosing to the highest level. The term MRT denotes the average time that molecules of a dose stay in the body. One may read the efflux ratio as a quotient of directional permeabilities that is used to spot active efflux. As usually defined, the Cmax is the maximum level reached in the sampled fluid or tissue. By half-life is commonly meant how long it takes for the measured level to halve. As usually defined, the AUC(0-inf) is the area under the concentration-time curve extrapolated to infinity. Read a high AUC(0-inf) as more exposure. `Cc1ccc(C(=O)Nc2cc(CN3CCN(C)CC3)cc(C(F)(F)F)c2)cc1-c1ccc2c(-c3cnn(C4CC4)c3)n[nH]c2c1` registered a solubility in data set [11] of 10 µM (≈ 6.14 µg/mL). The molecule also had an AUC(0-t) in data set [12] of 66.2 ng·h/mL. For the same molecule, the Fa at 2 h, 5 µM in [13] amounted to 12%. Further, in data set [14], the Tmax is 1.67 h. The molecule further registered an MRT in data set [15] of 3.2 h. For the same molecule, the efflux ratio at 2 h, 5 µM in data set [16] was 42.7. This molecule registered a Cmax in [17] of 111 ng/mL. Also, in data set [18], the half-life is 1.4 h. In data set [19], this molecule returned an AUC(0-inf) of 610 ng·h/mL.

As to `Cc1ccc(C(=O)Nc2cccc(C(F)(F)F)c2)cc1-c1ccc2c(-c3cnn(C)c3)n[nH]c2c1`, the figures for the IC50 (with NCI-H2286 [1]; in data set [3]; with KG-1 [4]) were 0.0243 µM, 0.0044 µM and 0.0657 µM, respectively. Besides, the AUC(0-t) in [12] worked out at 3480 ng·h/mL. Further, the Tmax in data set [14] came to 1.17 h. Moreover, the MRT in data set [15] worked out at 3.26 h. Further, in [17], the Cmax is 890 ng/mL. The molecule further showed a half-life in [18] of 2.75 h. For the same molecule, the AUC(0-inf) in [19] is 3480 ng·h/mL.

These data come from ChEMBL document CHEMBL4411287, “Discovery and optimization of a series of 3-substituted indazole derivatives as multi-target kinase inhibitors for the treatment of lung squamous cell carcinoma” (Eur J Med Chem, 2019).
